The source of these data is ChEMBL document CHEMBL2311348, “The extremo-α-carbonic anhydrase (CA) from Sulfurihydrogenibium azorense, the fastest CA known, is highly activated by amino acids and amines” (Bioorg Med Chem Lett, 2013).

The test system of test [1] is Sulfurihydrogenibium yellowstonense. As to the kind of experiment: Activation of Sulfurihydrogenibium yellowstonense recombinant CA by stopped flow CO2 hydrase method.
For test [2], the system named is Sulfurihydrogenibium azorense. As to the kind of experiment: Activation of Sulfurihydrogenibium azorense recombinant alpha carbonic anhydrase by stopped flow CO2 hydrase method. The procedure, abridged:
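Full-length recombinant enzyme in a stopped-flow CO2 hydration assay at 25 °C: 0.2 mM phenol red read at its absorbance maximum, 10 mM Hepes pH 7.5, 0.1 M NaClO4, 10 s traces, CO2 1.7–17 mM. Activators were diluted from 10 mM water stocks down to 0.001 µM and preincubated with enzyme for 15 min at room temperature. Uncatalyzed rates were subtracted. kcat was measured at 10 µM activator. KA came from a steady-state equation, mean of ≥3 determinations.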

Turning to `N[C@H](Cc1c[nH]cn1)C(=O)O`, the values for the KA in test [1] and in test [2] were 0.012 µM and 0.09 µM, respectively.
In the case of `N[C@H](Cc1ccc(O)c(O)c1)C(=O)O`, the results for the KA in test [1] and in test [2] were 0.43 µM and 0.89 µM, respectively.
Regarding `NCCc1ccc(O)c(O)c1`, the values for the KA in test [1] and in test [2] were 0.037 µM and 0.011 µM, respectively.
The like results for `NCCN1CCOCC1` were, in that order, 0.1 µM and 1.15 µM.
The like results for `NCCN1CCNCC1` were, in that order, 0.09 µM and 0.076 µM.
The like results for `CNC[C@@H](O)c1ccc(O)c(O)c1` were, in that order, 0.68 µM and 0.074 µM.
`NCc1ccccn1`: the KA was determined as 0.1 µM in test [1] and 0.081 µM in test [2].
With `Nc1ccc(C[C@H](N)C(=O)O)cc1`, the KA in test [1] turned out to be 0.97 µM; in test [2], 0.09 µM.
The like results for `NCCc1c[nH]cn1` were, in that order, 0.08 µM and 0.1 µM.
The like results for `N[C@@H](Cc1c[nH]cn1)C(=O)O` were, in that order, 0.11 µM and 0.071 µM.
`N[C@H](Cc1c[nH]c2ccccc12)C(=O)O`: the KA came out at 0.002 µM in test [1] and 0.003 µM in test [2].
The like results for `N[C@H](Cc1ccc(O)cc1)C(=O)O` were, in that order, 0.83 µM and 0.11 µM.
The like results for `NCCc1c[nH]c2ccc(O)cc12` were, in that order, 0.021 µM and 0.007 µM.
Take `N[C@@H](Cc1ccc(O)cc1)C(=O)O`: the results for the KA in test [1] and in test [2] were 0.001 µM and 0.052 µM, respectively.
For `N[C@@H](Cc1c[nH]c2ccccc12)C(=O)O`, the values for the KA in test [1] and in test [2] were 0.007 µM and 0.023 µM, respectively.
For the molecule `N[C@@H](Cc1ccc(O)c(O)c1)C(=O)O`, the figures for the KA in test [1] and in test [2] were 0.09 µM and 0.004 µM, respectively.
Consider `NCCc1ccccn1`, for which the KA amounted to 0.33 µM in test [1] and 0.34 µM in test [2].
